Source: ChEMBL document CHEMBL4028892, “Discovery of a 1-Methyl-3,4-dihydronaphthalene-Based Sphingosine-1-Phosphate (S1P) Receptor Agonist Ceralifimod (ONO-4641). A S1P1 and S1P5 Selective Agonist for the Treatment of Autoimmune Diseases” (J Med Chem, 2017)

Legend:
Cynomolgus monkey = assay: Toxicity in unrestrained conscious cynomolgus monkey assessed as decrease in heart rate at 100 mg/kg, po administered as single dose measured after 4 to 24 hrs; type: organism-based, Macaca fascicularis; conditions: in vivo
How it was run: (§1)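 Single oral dose of 1, 10 or 100 mg/kg to unrestrained conscious monkeys. Heart rate was followed from 4 to 24 h after dosing and its decrease expressed against the pretreatment value. Plasma concentration was sampled at 4 and 24 h.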

[1] = target: Sphingosine 1-phosphate receptor 1 (Rattus norvegicus, UniProt P48303); assay: Agonist activity at rat S1P1 receptor assessed as inhibition of forskolin-stimulated cAMP accumulation after 30 mins by ELISA; type: functional
[2] = Plasma concentration in unrestrained conscious cynomolgus monkey at 100 mg/kg, po measured at 4 hrs; type: ADME, organism-based, Macaca fascicularis; how it was run: as §1
[3] = Plasma concentration in unrestrained conscious cynomolgus monkey at 10 mg/kg, po measured at 4 hrs; type: ADME, organism-based, Macaca fascicularis; how it was run: as §1
[4] = Oral bioavailability in Crl:CD(SD) rat at 0.1 mg/kg by LC-MS/MS analysis; type: ADME, organism-based; conditions: in vivo
How it was run: (§2)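 Single intravenous or oral dose of 0.1 mg/kg to male Crl:CD(SD) rats and to monkeys. Values are means of three animals with SD.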

[5] = target: T1, Sphingosine 1-phosphate receptor 4 (Homo sapiens, UniProt O95977); assay: Displacement of [33P]-S1P from human S1P4 receptor expressed in CHO-K1 cells after 60 mins by scintillation counting method; type: cell-based
T1 sequence (O95977 whole entry): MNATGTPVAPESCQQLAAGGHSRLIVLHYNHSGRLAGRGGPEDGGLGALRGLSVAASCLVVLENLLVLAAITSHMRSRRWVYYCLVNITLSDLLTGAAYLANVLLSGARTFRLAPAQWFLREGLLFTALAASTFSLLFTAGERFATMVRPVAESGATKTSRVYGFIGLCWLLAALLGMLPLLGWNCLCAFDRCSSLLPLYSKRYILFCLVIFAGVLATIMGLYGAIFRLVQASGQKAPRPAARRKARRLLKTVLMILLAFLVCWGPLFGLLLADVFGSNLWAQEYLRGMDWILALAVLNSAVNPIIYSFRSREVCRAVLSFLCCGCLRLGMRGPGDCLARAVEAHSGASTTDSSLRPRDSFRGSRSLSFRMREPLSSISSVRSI

[6] = Volume of distribution at steady state in cynomolgus monkey at 0.1 mg/kg, iv by LC-MS/MS analysis; type: ADME, organism-based, Macaca fascicularis; conditions: in vivo, read-out: Vdss; how it was run: as §2
[7] = AUC (infinity) in Crl:CD(SD) rat at 0.1 mg/kg, po by LC-MS/MS analysis; type: ADME, organism-based; set-up: dose 0.1 mg/kg, time infinity, route oral; conditions: in vivo; how it was run: as §2
[8] = Half life in cynomolgus monkey at 0.1 mg/kg, iv by LC-MS/MS analysis; type: ADME, organism-based, Macaca fascicularis; conditions: in vivo; how it was run: as §2
[9] = Cmax in bovine type 2 collagen-induced Lewis rat arthritis model at 0.1 mg/kg, po qd administered up to 27 days; type: ADME, organism-based; set-up: dose 0.1 mg/kg, route oral; conditions: in vivo

Sequence of Sphingosine 1-phosphate receptor 1 (P48303 whole entry): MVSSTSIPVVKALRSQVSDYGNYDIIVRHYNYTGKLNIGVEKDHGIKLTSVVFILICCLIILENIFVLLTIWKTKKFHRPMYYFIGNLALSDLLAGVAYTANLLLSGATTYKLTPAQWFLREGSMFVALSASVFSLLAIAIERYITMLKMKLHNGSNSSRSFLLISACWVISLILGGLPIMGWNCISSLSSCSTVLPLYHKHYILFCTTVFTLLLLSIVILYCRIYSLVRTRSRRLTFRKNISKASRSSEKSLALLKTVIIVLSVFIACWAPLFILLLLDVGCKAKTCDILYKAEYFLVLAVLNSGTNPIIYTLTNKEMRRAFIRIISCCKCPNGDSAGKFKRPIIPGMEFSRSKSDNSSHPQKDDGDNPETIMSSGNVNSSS

- EC50 [1]: 0.0286 nM
- concentration at 4 h [2]: 13500 ng/mL
- concentration at 4 h [3]: 3570 ng/mL
- bioavailability [4]: 75.9%
- Ki [5]: 28.8 nM
- Vd [6]: 2.66 L/kg
- AUC(0-inf) [7]: 229 ng·h/mL
- half-life [8]: 30 h
- Cmax [9]: 21.5 nM
SMILES: CCCc1ccc(COc2ccc3c(c2)CCC(CN2CC(C(=O)O)C2)=C3C)c(OC)c1
- Activity (Cynomolgus monkey): Toxic
